Assays:
[1] = Percent inhibition against DNA polymerase alpha when activated DNA was used as template at 10 uM concentration
Outline: (§1)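 Commercial cellular DNA polymerase α (2.5 units/mL) was run in 100 mM Tris-HCl pH 8.0 with 3 mM MgCl2, 1 mM DTT, 40 μg BSA, 100 μM dATP/dCTP/dGTP, ~10 μM [3H]dTTP and 200 μg/mL activated DNA. Incubation was at 37 °C. Values are duplicate means, and inhibition under 5% was taken as not significant.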

Nucleic Acid [2] = assay: Percent inhibition against DNA polymerase alpha when (dT)n-(rA)12-18 sequence was used as template at 10 uM concentration; type: nucleic-acid assay
Outline: (§2)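 Cellular DNA polymerase α (2.5 units/mL) was run in Tris-HCl pH 8.0 buffer with MgCl2, DTT and BSA at 37 °C. Values are duplicate means, and inhibition under 5% was taken as not significant.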

Nucleic Acid [3] = assay: Percent inhibition against DNA polymerase alpha when (dT)n-(rA)12-18 sequence was used as template at 50 uM concentration; type: nucleic-acid assay; outline: as §2
HSV-1 [4] = assay: Percent inhibition of DNA polymerase activity in HSV-1 cell lines at a concentration of 10 uM; type: cell-based; conditions: at 10 µM
Outline: (§3)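 HSV-1 DNA polymerase was isolated from Vero cells infected with HSV-1 strain C42. It was assayed with [3H]dTTP as labelled substrate and activated calf thymus DNA at 200 μg/mL. Values are averages of duplicate assays, and inhibition under 5% was taken as not significant.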

HSV-1 [5] = assay: Percent inhibition of DNA polymerase activity in HSV-1 cell lines at a concentration of 50 uM; type: cell-based; conditions: at 50 µM; outline: as §3
Human alphaherpesvirus 1 [6] = assay: Percent inhibition of cellular growth against HSV-1 cells at 10 uM concentration; type: functional; conditions: Human alphaherpesvirus 1, HSV-1
Outline: (§4)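 Toxicity taken as the reduction in Vero cell proliferation over 48 h.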

Human alphaherpesvirus 1 [7] = assay: Inhibitory effect against HSV-1 plaque formation at a concentration of 10 uM; type: functional
Outline: (§5)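 HSV-1 strain C42 plaque formation in Vero cells, with compound added to parallel cultures. Values are averages of duplicate cell cultures.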

Human alphaherpesvirus 1 [8] = assay: Inhibitory effect against HSV-1 plaque formation at a concentration of 50 uM; type: functional; outline: as §5
Human alphaherpesvirus 1 [9] = assay: Percent reduction in HSV-1 yield at 10 uM concentration; type: functional
Outline: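 HSV-1 strain C42 yield from Vero cells, measured by virus titration. Compounds were added to parallel cultures, and values are averages of duplicate cultures. Inhibition below 50% was not considered significant.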

[10] = system: unidentified influenza virus; type: functional; conditions: at 200 µM
[11] = Percent inhibition against DNA polymerase alpha when activated DNA was used as template at 50 uM concentration; outline: as §1
[12] = system: Avian myeloblastosis virus reverse transcriptase (Avian myeloblastosis virus); assay: Percent inhibition against AMV reverse transcriptase when (dC)n-(dG)12-18 sequence was used as template at 50 uM concentration
[13] = system: Avian myeloblastosis virus reverse transcriptase (Avian myeloblastosis virus); assay: Percent inhibition against AMV reverse transcriptase when (dT)n-(rA)12-18 sequence was used as template at 50 uM concentration
[14] = system: Avian myeloblastosis virus reverse transcriptase (Avian myeloblastosis virus); assay: Percent inhibition against AMV reverse transcriptase when (rC)n-(dG)12-18 sequence was used as template at 50 uM concentration
Human alphaherpesvirus 1 [15] = assay: (§6) Percent inhibition of cellular growth against HSV-1 cells at 200 uM concentration; type: functional; conditions: Human alphaherpesvirus 1, HSV-1; outline: as §4
Human alphaherpesvirus 1 [16] = assay: Inhibitory effect against HSV-1 plaque formation at a concentration of 200 uM; type: functional; conditions: at 200 µM
Human alphaherpesvirus 1 [17] = assay: Inhibitory effect against HSV-1 plaque formation at a concentration of 1 uM; type: functional; outline: as §5
Human alphaherpesvirus 1 [18] = assay: Inhibitory effect against HSV-1 plaque formation at a concentration of 5 uM; type: functional; outline: as §5
[19] = system: unidentified influenza virus; assay: Inhibitory effect against influenza virus plaque formation at a concentration of 100 uM; type: functional
Outline: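 Plaque inhibition of influenza A strain Victoria in MDCK cells. Values are averages of duplicate cell cultures.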

Human alphaherpesvirus 1 [20] = assay: Percent inhibition of cellular growth against HSV-1 cells at a concentration of 200 uM; type: functional; conditions: Human alphaherpesvirus 1, HSV-1; outline: as §4
Human alphaherpesvirus 1 [21] = assay: Percent inhibition of cellular growth against Vero cells at 100 uM concentration; type: functional; conditions: Human alphaherpesvirus 1, HSV-1; outline: as §4
Human alphaherpesvirus 1 [22] = assay: Inhibitory effect against HSV-1 plaque formation at a concentration of 100 uM; type: functional; outline: as §5
Human alphaherpesvirus 1 [23] = assay: as §6; type: functional; conditions: Human alphaherpesvirus 1, HSV-1; remark: listed apart in the source

Structure (SMILES) | inhibition [1] [%] | inhibition (Nucleic Acid [2]) [%] | inhibition (Nucleic Acid [3]) [%] | inhibition (HSV-1 [4]) [%] | inhibition (HSV-1 [5]) [%] | Reduction (Human alphaherpesvirus 1 [9]) [%] | Reduction [10] [%] | inhibition [11] [%] | inhibition [12] [%] | inhibition [13] [%] | inhibition [14] [%] | Reduction (Human alphaherpesvirus 1 [16]) [%] | Reduction [19] [%] | also measured
Br.Cn1cc(NC(=O)c2cc(NC(=O)c3cc(NC=O)cn3C)c[nH]2)cc1C(=O)NCCC(=N)N | 29 | 55 | 80 | 55 | 88 | 92 | <50 | 41 | < 5 | 13 | < 5 |  |  | inhibition at 10 µM (Human alphaherpesvirus 1 [6]): 25%; Reduction (Human alphaherpesvirus 1 [7]): <50%; Reduction (Human alphaherpesvirus 1 [8]): 90%
Br.Cn1cc(NC(=O)c2cc(NC(=O)c3cc(NC(=O)c4cc(NC(=O)c5cc(NC=O)cn5C)cn4C)cn3C)cn2C)cc1C(=O)NCCC(=N)N | 17 | 20 | 56 | 56 | 91 |  | 65 | 50 | < 5 | 39 | < 5 | <50 |  | inhibition at 200 µM (Human alphaherpesvirus 1 [15]): 10%
Br.Cn1cc(NC=O)cc1C(=O)Nc1cc(C(=O)Nc2c[nH]c(C(=O)NCCC(=N)N)c2)n(C)c1 | 27 | 45 | 75 | 57 | 83 | 99 |  | 37 | < 5 | 17 | < 5 |  | <50 | inhibition at 10 µM (Human alphaherpesvirus 1 [6]): 60%; Reduction (Human alphaherpesvirus 1 [7]): >90%; Reduction (Human alphaherpesvirus 1 [17]): <50%; Reduction (Human alphaherpesvirus 1 [18]): 85%
Br.CCn1cc(NC=O)cc1C(=O)Nc1cc(C(=O)Nc2cc(C(=O)NCCC(=N)N)n(C)c2)n(C)c1 | 29 | 60 | 85 | 48 | 83 |  | <50 | 42 | < 5 | 11 | < 5 | 50 |  | inhibition at 200 µM (Human alphaherpesvirus 1 [15]): 50%
Br.CCn1cc(NC(=O)c2cc(NC=O)cn2C)cc1C(=O)Nc1cc(C(=O)NCCC(=N)N)n(C)c1 | 23 | 31 | 64 | 48 | 83 |  | <50 | 34 | < 5 | 8 | < 5 | <50 |  | inhibition at 200 µM (Human alphaherpesvirus 1 [20]): 10%
Br.Cn1cc(NC(=O)c2cc(NC(=O)c3cc(NC=O)c[nH]3)cn2C)cc1C(=O)NCCC(=N)N | 31 | 58 | 82 | 54 | 89 | 98 | 75 | 45 | < 5 | 18 | < 5 |  |  | inhibition at 100 µM (Human alphaherpesvirus 1 [21]): 50%; inhibition at 10 µM (Human alphaherpesvirus 1 [6]): 30%; Reduction (Human alphaherpesvirus 1 [22]): >90%; Reduction (Human alphaherpesvirus 1 [7]): 60%; Reduction (Human alphaherpesvirus 1 [8]): 90%
Br.CCn1cc(NC(=O)c2cc(NC(=O)c3cc(NC=O)cn3CC)cn2CC)cc1C(=O)NCCC(=N)N | 29 | 58 | 75 | 47 | 80 |  | <50 | 39 | < 5 | 9 | < 5 | <50 |  | 
Br.CNC(=N)CCNC(=O)c1cc(NC(=O)c2cc(NC(=O)c3cc(NC=O)cn3C)cn2C)cn1C | 27 | 50 | 76 | 45 | 76 |  |  | 38 | < 5 | 12 | < 5 | <50 | <50 | 
Br.CCn1cc(NC(=O)c2cc(NC(=O)c3cc(NC=O)cn3C)cn2C)cc1C(=O)NCCC(=N)N | 26 | 40 | 73 | 52 | 83 |  | <50 | 35 | < 5 | 11 | < 5 | <50 |  | inhibition at 200 µM (Human alphaherpesvirus 1 [23]): 10%
Br.CN(C)C(=N)CCNC(=O)c1cc(NC(=O)c2cc(NC(=O)c3cc(NC=O)cn3C)cn2C)cn1C | 29 | 56 | 80 | 44 | 81 |  |  | 41 | < 5 | 15 | < 5 | <50 | 50 | inhibition at 200 µM (Human alphaherpesvirus 1 [15]): 0%
Br.Cn1cc(NC(=O)c2cc(NC(=O)c3cc(NC=O)cn3C)cn2C)cc1C(=O)NCCC(=N)N | 31 | 58 | 82 | 49 | 83 | 27 |  | 40 |  |  |  | 55 | >50 | 
